The results in this text go back to ChEMBL document CHEMBL3351711, “Design, synthesis and biological evaluation of novel 6H-benzo[c]chromen-6-one, and 7,8,9,10-tetrahydro-benzo[c]chromen-6-one derivatives as potential cholinesterase inhibitors” (Bioorg Med Chem, 2014).

Molecules are shown by their SMILES.

For one assay, the target named is Acetylcholinesterase (Homo sapiens, UniProt P22303). Briefly: Inhibition of human recombinant AChE using acetylthiocholine iodide substrate incubated for 15 mins by spectrophotometry based Ellman's method. Background: DTNB colorimetry detects thiols as they appear.
The target in the next assay is Cholinesterase (Homo sapiens, UniProt P06276). Briefly: Inhibition of human recombinant BuChE using butyrylthiocholine iodide substrate incubated for 15 mins by spectrophotometry based Ellman's method.
For assay [1], the species on record is Homo sapiens. Briefly: Selectivity index, ratio of IC50 for human recombinant BuChE to IC50 for human recombinant AChE.
The subject of another assay is Rattus norvegicus. In words: Antagonism of scopolamine-induced passive avoidance in Wistar rat assessed as latency of visiting dark box measured for 5 mins at 1 mg/kg, po dosed 30 mins after scopolamine challenge and measured 1 hr post dose. The format is functional. In outline: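 Rats, 10 per compound. Scopolamine 1 mg/kg ip given 30 min before the test compound (1 mg/kg oral). One hour after dosing, rats placed in the illuminated compartment with the door closed for 30 s habituation. Door then opens automatically and latency to enter the dark box is timed over 5 min. Antagonism (%) is scaled against the latency difference between no-scopolamine and scopolamine-only groups, taken as 100%.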

Assay [2] is filed under the species Homo sapiens. In words: Selectivity index, ratio of IC50 for human recombinant AChE to IC50 for human recombinant BuChE. The essentials:
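Modified Ellman assay in Tris-HCl pH 8.0 with DTNB (0.34 mM final). Human recombinant AChE (0.4 U/mL solution) with acetylthiocholine iodide; human recombinant BuChE (1.6 U/mL solution) with butyrylthiocholine iodide (1.5 mM final). 15 min at 27 °C, read at 412 nm against enzyme-free blank and inhibitor-free control, in triplicate. IC50s fitted by sigmoidal Hill slope; ratio of the two IC50s.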

Chain of Acetylcholinesterase (P22303 whole entry): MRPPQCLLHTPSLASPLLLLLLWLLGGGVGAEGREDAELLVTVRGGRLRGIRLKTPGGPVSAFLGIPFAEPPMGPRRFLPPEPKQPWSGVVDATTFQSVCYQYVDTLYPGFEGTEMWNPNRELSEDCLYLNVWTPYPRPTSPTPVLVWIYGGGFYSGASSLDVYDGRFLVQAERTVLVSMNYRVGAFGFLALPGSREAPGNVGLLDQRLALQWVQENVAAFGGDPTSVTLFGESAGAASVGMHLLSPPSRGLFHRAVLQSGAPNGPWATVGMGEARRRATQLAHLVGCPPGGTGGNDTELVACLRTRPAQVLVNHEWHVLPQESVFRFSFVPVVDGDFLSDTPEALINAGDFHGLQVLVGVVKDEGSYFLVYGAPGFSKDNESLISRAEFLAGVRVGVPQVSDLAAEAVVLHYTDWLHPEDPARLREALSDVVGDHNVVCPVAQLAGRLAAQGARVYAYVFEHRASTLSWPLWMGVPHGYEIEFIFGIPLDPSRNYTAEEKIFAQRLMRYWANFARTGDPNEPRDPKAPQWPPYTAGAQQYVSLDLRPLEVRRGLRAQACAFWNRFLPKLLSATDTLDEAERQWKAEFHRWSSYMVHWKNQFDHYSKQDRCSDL
Chain of Cholinesterase (P06276 whole entry): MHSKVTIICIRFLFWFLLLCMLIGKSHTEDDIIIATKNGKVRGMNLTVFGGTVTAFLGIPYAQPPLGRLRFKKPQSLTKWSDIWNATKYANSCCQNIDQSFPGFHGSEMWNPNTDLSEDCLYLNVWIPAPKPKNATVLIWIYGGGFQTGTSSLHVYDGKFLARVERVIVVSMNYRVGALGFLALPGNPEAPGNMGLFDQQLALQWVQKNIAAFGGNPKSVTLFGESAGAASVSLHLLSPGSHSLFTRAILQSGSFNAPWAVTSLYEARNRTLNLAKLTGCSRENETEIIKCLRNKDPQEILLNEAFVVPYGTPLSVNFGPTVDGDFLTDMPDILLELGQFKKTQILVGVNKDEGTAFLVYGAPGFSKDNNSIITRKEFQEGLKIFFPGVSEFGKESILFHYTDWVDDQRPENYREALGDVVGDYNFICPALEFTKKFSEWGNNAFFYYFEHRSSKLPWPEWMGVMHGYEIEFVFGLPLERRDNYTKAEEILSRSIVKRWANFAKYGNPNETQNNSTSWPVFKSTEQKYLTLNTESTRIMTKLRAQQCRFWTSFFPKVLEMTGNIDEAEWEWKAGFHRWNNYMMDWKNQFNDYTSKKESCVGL

`CN(CCCOc1ccc2c3c(c(=O)oc2c1)CCCC3)Cc1ccccc1`: the IC50 is 2.1 µM on Acetylcholinesterase and 15.9 µM at Cholinesterase. Further, in the assay filed under Homo sapiens [1], the Ratio IC50 is 7.6.

On to `O=c1oc2cc(OCCCN3CCC(Cc4ccccc4)CC3)ccc2c2ccccc12`, for which the concentration for half-maximal inhibition (IC50) on Acetylcholinesterase was 4.1 µM; on Cholinesterase, 21.3 µM. Further, the Ratio IC50 in the assay listed under Homo sapiens [1] came out at 5.2.

Turning to `CCN(C)C(=O)Oc1cccc([C@H](C)N(C)C)c1` (racemic) [RIVASTIGMINE], the inhibition in vivo at 1 mg/kg in the assay with Rattus norvegicus was 85%.

For `CN(CCCCOc1ccc2c3c(c(=O)oc2c1)CCCC3)Cc1ccccc1`, the IC50 is 1 µM at Acetylcholinesterase and 18.9 µM on Cholinesterase. In addition, the Ratio IC50 in the assay listed under Homo sapiens [1] amounted to 18.9. The inhibition in vivo at 1 mg/kg with Rattus norvegicus stood at 65%.

Turning to `CN(CCOc1ccc2c3c(c(=O)oc2c1)CCCC3)Cc1ccccc1`, the figures for the 50% inhibitory concentration (IC50) on Acetylcholinesterase and on Cholinesterase were 2.8 µM and over 40 µM, respectively. Besides, in the assay listed under Homo sapiens [1], the Ratio IC50 is over 14.

As to `COc1cccc(CC2CCN(CCCOc3ccc4c(c3)oc(=O)c3ccccc34)CC2)c1`, the values for the IC50 on Acetylcholinesterase and on Cholinesterase were 18.5 µM and over 40 µM, respectively. In addition, the Ratio IC50 in the assay filed under Homo sapiens [1] is over 2.

As for `O=c1oc2cc(OCCN3CCN(Cc4ccccc4)CC3)ccc2c2c1CCCC2`, the results for the IC50 on Acetylcholinesterase and on Cholinesterase were 1.3 µM and 32 µM, respectively. In addition, in the assay listed under Homo sapiens [1], the Ratio IC50 stood at 24.6.

As for `CN(CCCCOc1ccc2c(c1)oc(=O)c1ccccc12)Cc1ccccc1`, the concentration for half-maximal inhibition (IC50) was determined as 1.1 µM on Acetylcholinesterase and 6.5 µM at Cholinesterase. In addition, the Ratio IC50 in the assay listed under Homo sapiens [1] is 5.9. For the same compound, the inhibition in vivo at 1 mg/kg with Rattus norvegicus amounted to 62%.

As for `O=c1oc2cc(OCCN3CCC(Cc4ccccc4)CC3)ccc2c2ccccc12`, the half-maximal inhibitory concentration (IC50) at Acetylcholinesterase is 20 µM; at Cholinesterase it was over 40 µM. Also, the Ratio IC50 in the assay filed under Homo sapiens [1] is over 2.

As to `COc1cccc(CN2CCN(CCCCOc3ccc4c(c3)oc(=O)c3ccccc34)CC2)c1`, the 50% inhibitory concentration (IC50) was 21.3 µM on Acetylcholinesterase and over 40 µM on Cholinesterase. The Ratio IC50 in the assay filed under Homo sapiens [1] was over 1.

Take `CC(c1cc(O)cc2oc(=O)c3ccccc3c12)N(C)C` (racemic): the IC50 on Cholinesterase was over 40 µM. Moreover, the Ratio IC50 in the assay listed under Homo sapiens [1] is over 1.

For the compound `COc1cccc(CN2CCN(CCCCOc3ccc4c5c(c(=O)oc4c3)CCCC5)CC2)c1`, the IC50 amounted to 8.7 µM at Acetylcholinesterase and 23.4 µM at Cholinesterase. For the same compound, in the assay filed under Homo sapiens [1], the Ratio IC50 was 2.7.

Turning to `COc1cccc(CN2CCN(CCCOc3ccc4c(c3)oc(=O)c3ccccc34)CC2)c1`, the figures for the IC50 at Acetylcholinesterase and on Cholinesterase were 18 µM and over 40 µM, respectively. The Ratio IC50 in the assay listed under Homo sapiens [1] is over 2.

With `COc1cccc(CC2CCN(CCCCOc3ccc4c(c3)oc(=O)c3ccccc34)CC2)c1`, the IC50 on Acetylcholinesterase was 27.4 µM; on Cholinesterase it was over 40 µM. The Ratio IC50 in the assay listed under Homo sapiens [1] was over 1.

Take `COc1cccc(CN(C)CCCOc2ccc3c(c2)oc(=O)c2ccccc23)c1`: the IC50 on Acetylcholinesterase worked out at 20.9 µM; at Cholinesterase, 29.2 µM. Besides, the Ratio IC50 in the assay listed under Homo sapiens [1] was determined as 1.4.

As to `O=c1oc2cc(OCCCN3CCC(Cc4ccccc4)CC3)ccc2c2c1CCCC2`, the IC50 was 4.3 µM at Acetylcholinesterase and over 40 µM at Cholinesterase. In the assay listed under Homo sapiens [1], the Ratio IC50 is over 9.

Take `CC(c1ccc2c(c1)oc(=O)c1ccccc12)N(C)C` (racemic): in the assay listed under Homo sapiens [1], the Ratio IC50 is 1.6. Further, in the assay on Rattus norvegicus, the inhibition in vivo at 1 mg/kg was found to be 70%.

As for `O=c1oc2cc(OCCN3CCN(Cc4ccccc4)CC3)ccc2c2ccccc12`, the concentration for half-maximal inhibition (IC50) turned out to be 0.9 µM at Acetylcholinesterase and 12.1 µM at Cholinesterase. Moreover, in the assay filed under Homo sapiens [1], the Ratio IC50 amounted to 13.4.

For the compound `COc1cccc(CC2CCN(CCOc3ccc4c(c3)oc(=O)c3ccccc34)CC2)c1`, the 50% inhibitory concentration (IC50) was 29.3 µM at Acetylcholinesterase and over 40 µM at Cholinesterase. In the assay listed under Homo sapiens [1], the Ratio IC50 is over 1.

Consider `CN(CCOc1ccc2c(c1)oc(=O)c1ccccc12)Cc1ccccc1`, for which the half-inhibitory concentration (IC50) is 6.7 µM on Acetylcholinesterase and 14.1 µM on Cholinesterase. The Ratio IC50 in the assay filed under Homo sapiens [1] worked out at 2.1.

`COc1cc2c(cc1OC)C(=O)C(CC1CCN(Cc3ccccc3)CC1)C2` (configuration not stated) [DONEPEZIL]: in the assay with Rattus norvegicus, the inhibition in vivo at 1 mg/kg is 58%.

Regarding `COc1cccc(CC2CCN(CCCCOc3ccc4c5c(c(=O)oc4c3)CCCC5)CC2)c1`, the IC50 at Acetylcholinesterase was 13.7 µM; on Cholinesterase it was 27.8 µM. In addition, the Ratio IC50 in the assay filed under Homo sapiens [1] amounted to 2.

As for `COc1cccc(CC2CCN(CCOc3ccc4c5c(c(=O)oc4c3)CCCC5)CC2)c1`, the results for the 50% inhibitory concentration (IC50) at Acetylcholinesterase and on Cholinesterase were 37.2 µM and over 40 µM, respectively. In addition, the Ratio IC50 in the assay filed under Homo sapiens [1] was over 1.

For `COc1cccc(CN2CCN(CCOc3ccc4c5c(c(=O)oc4c3)CCCC5)CC2)c1`, the results for the IC50 at Acetylcholinesterase and on Cholinesterase were 7.3 µM and over 40 µM, respectively. The Ratio IC50 in the assay filed under Homo sapiens [1] is over 5.

For the compound `COc1cccc(CC2CCN(CCCOc3ccc4c5c(c(=O)oc4c3)CCCC5)CC2)c1`, the IC50 at Acetylcholinesterase was 4.9 µM; on Cholinesterase it was over 40 µM. Also, in the assay filed under Homo sapiens [1], the Ratio IC50 is over 8.

On to `COc1cccc(CN(C)CCCCOc2ccc3c(c2)oc(=O)c2ccccc23)c1`, for which the results for the IC50 at Acetylcholinesterase and at Cholinesterase were 8.3 µM and 17.6 µM, respectively. Also, in the assay filed under Homo sapiens [1], the Ratio IC50 was found to be 2.1.

With `COc1cccc(CN(C)CCCCOc2ccc3c4c(c(=O)oc3c2)CCCC4)c1`, the IC50 on Acetylcholinesterase is 1.7 µM; on Cholinesterase it was over 40 µM. Further, in the assay filed under Homo sapiens [1], the Ratio IC50 was over 23.

For the compound `CC(c1cc(O)c2c(c1)oc(=O)c1ccccc12)N(C)C` (racemic), the inhibition in vivo at 1 mg/kg in the assay with Rattus norvegicus was 49%. The Ratio IC50 in the assay filed under Homo sapiens [2] stood at 4.5.

With `O=c1oc2cc(OCCCN3CCN(Cc4ccccc4)CC3)ccc2c2ccccc12`, the figures for the concentration for half-maximal inhibition (IC50) on Acetylcholinesterase and on Cholinesterase were 0.8 µM and 3.7 µM, respectively. In addition, the Ratio IC50 in the assay filed under Homo sapiens [1] is 4.6. In addition, the inhibition in vivo at 1 mg/kg in the assay on Rattus norvegicus amounted to 85%.

In the case of `O=c1oc2cc(OCCCCN3CCC(Cc4ccccc4)CC3)ccc2c2ccccc12`, the figures for the IC50 at Acetylcholinesterase and on Cholinesterase were 14.2 µM and over 40 µM, respectively. For the same compound, in the assay listed under Homo sapiens [1], the Ratio IC50 is over 2.

For `O=c1oc2cc(OCCCCN3CCC(Cc4ccccc4)CC3)ccc2c2c1CCCC2`, the half-inhibitory concentration (IC50) came out at 9.2 µM at Acetylcholinesterase and 20.1 µM on Cholinesterase. Moreover, the Ratio IC50 in the assay filed under Homo sapiens [1] is 2.2.

For `C[C@@H](c1ccc2c(c1)oc(=O)c1ccccc12)N(C)C`, in the assay listed under Homo sapiens [1], the Ratio IC50 was 2.1. Further, the inhibition in vivo at 1 mg/kg in the assay on Rattus norvegicus was determined as 71%.

`CCN(C)C(=O)Oc1cc(C(C)N(C)C)c2c(c1)oc(=O)c1ccccc12` (racemic): on Acetylcholinesterase, the half-maximal inhibitory concentration (IC50) was over 40 µM. Further, in the assay filed under Homo sapiens [2], the Ratio IC50 is over 4.

In the case of `COc1cccc(CN(C)CCOc2ccc3c(c2)oc(=O)c2ccccc23)c1`, the concentration for half-maximal inhibition (IC50) at Acetylcholinesterase was determined as 18.4 µM; at Cholinesterase it was 33.2 µM. Besides, the Ratio IC50 in the assay listed under Homo sapiens [1] came out at 1.8.

As to `O=c1oc2cc(OCCCN3CCN(Cc4ccccc4)CC3)ccc2c2c1CCCC2`, the IC50 was found to be 0.9 µM on Acetylcholinesterase and 3.1 µM at Cholinesterase. Besides, the Ratio IC50 in the assay listed under Homo sapiens [1] is 3.4. For the same compound, the inhibition in vivo at 1 mg/kg with Rattus norvegicus was 58%.

Take `COc1cccc(CN(C)CCOc2ccc3c4c(c(=O)oc3c2)CCCC4)c1`: the concentration for half-maximal inhibition (IC50) is 6 µM on Acetylcholinesterase and over 40 µM on Cholinesterase. Further, in the assay listed under Homo sapiens [1], the Ratio IC50 is over 6.

For `CN(CCCOc1ccc2c(c1)oc(=O)c1ccccc12)Cc1ccccc1`, the 50% inhibitory concentration (IC50) stood at 8.5 µM on Acetylcholinesterase and 14.9 µM on Cholinesterase. In addition, the Ratio IC50 in the assay filed under Homo sapiens [1] was 1.7.

For the compound `COc1cc(C(C)N(C)C)c2c(c1)oc(=O)c1ccccc12` (racemic), the Ratio IC50 in the assay listed under Homo sapiens [1] worked out at 1.6.

On to `COc1cccc(CN2CCN(CCOc3ccc4c(c3)oc(=O)c3ccccc34)CC2)c1`, for which the IC50 at Acetylcholinesterase is 11.4 µM; on Cholinesterase, over 40 µM. The Ratio IC50 in the assay filed under Homo sapiens [1] was over 3.

Consider `O=c1oc2cc(OCCCCN3CCN(Cc4ccccc4)CC3)ccc2c2ccccc12`, for which the half-maximal inhibitory concentration (IC50) is 8.2 µM at Acetylcholinesterase and over 40 µM at Cholinesterase. The Ratio IC50 in the assay listed under Homo sapiens [1] was over 4.

`O=c1oc2cc(OCCN3CCC(Cc4ccccc4)CC3)ccc2c2c1CCCC2`: the IC50 at Acetylcholinesterase is 8.1 µM; at Cholinesterase it was over 40 µM. The Ratio IC50 in the assay filed under Homo sapiens [1] is over 5.

On to `COc1cccc(CN(C)CCCOc2ccc3c4c(c(=O)oc3c2)CCCC4)c1`, for which the IC50 on Acetylcholinesterase is 2.7 µM; at Cholinesterase, over 40 µM. In addition, the Ratio IC50 in the assay filed under Homo sapiens [1] was over 14.

Take `COc1cc(C(C)N(C)C)cc2oc(=O)c3ccccc3c12` (racemic): the Ratio IC50 in the assay listed under Homo sapiens [1] stood at 7.5. Also, the inhibition in vivo at 1 mg/kg with Rattus norvegicus is 71%.

As to `O=c1oc2cc(OCCCCN3CCN(Cc4ccccc4)CC3)ccc2c2c1CCCC2`, the IC50 was determined as 6.4 µM at Acetylcholinesterase and 14.6 µM at Cholinesterase. In addition, the Ratio IC50 in the assay listed under Homo sapiens [1] stood at 2.3.

As for `COc1cccc(CN2CCN(CCCOc3ccc4c5c(c(=O)oc4c3)CCCC5)CC2)c1`, the figures for the IC50 at Acetylcholinesterase and at Cholinesterase were 6.2 µM and 18.4 µM, respectively. Moreover, in the assay filed under Homo sapiens [1], the Ratio IC50 was found to be 2.9.

As a reminder, the IC50 is the concentration needed to halve the response being measured. Usually inhibition in vivo stands for the change of the read-out against control, counted positive when it falls.
